Measurements of several laboratories.
Lines come from different studies, so protocols differ. Values after ≈ are worked out from the molar mass of the structure shown.
Organism: Pseudomonas aeruginosa
Observed: microbial growth

| SMILES | technique | strain | notes | MIC |
| --- | --- | --- | --- | --- |
| CCOC(=O)c1nnn(-c2cccc(NC(=O)Nc3ccc(Cl)c(Cl)c3)c2)c1C | broth dilution | ATCC27853 | – | > 64 µg/mL |
| C[C@H]1COCCN1c1nc(NCc2cccnc2C(F)(F)F)c2cccnc2n1 | broth dilution | NCTC13437 | – | 64 µg/mL (≈ 158 µM) |
| COC(=O)c1cc(-c2cccc(NC(=O)NCc3ccccc3)c2)on1 | broth dilution | ATCC27853 | – | > 64 µg/mL |
| CC1(C)SC2C(NC(=O)C(NC(=O)C3=C(O)C(Cc4ccc([N+](=O)[O-])cc4)NC3=O)c3ccccc3)C(=O)N2C1C(=O)O (stereo not drawn) | – | – | – | 50 µg/mL (≈ 82 µM) |
| CN[C@H](CC(C)C)C(=O)N[C@H]1C(=O)N[C@@H](CC(N)=O)C(=O)N[C@H]2C(=O)N[C@H]3C(=O)N[C@H](C(=O)N[C@H](C(=O)O)c4cc(O)cc(O)c4-c4cc3ccc4O)[C@H](O)c3ccc(c(Cl)c3)Oc3cc2cc(c3O[C@@H]2O[C@H](CO)[C@@H](O)[C@H](O)[C@H]2O[C@H]2C[C@](C)(N)[C@H](O)[C@H](C)O2)Oc2ccc(cc2Cl)[C@H]1O | broth dilution | ATCCBAA2108 | drug-resistant strain | > 64 µg/mL |
| Oc1cc(Cl)ccc1Oc1ccc(Cl)cc1Cl | – | – | – | > 25 µg/mL |
| Cc1cc(/C=C2\Sc3ccccc3N2CCCN2CCC(C)CC2)c2ccccc2[n+]1C.[I-] | broth dilution | ATCCBAA2108 | drug-resistant strain | 64 µg/mL |
| CCCCCCCCCCCC(=O)OC[C@H]1O[C@@H](n2cc(C)c(=O)[nH]c2=O)C[C@@H]1OC(=O)c1ccc(C(C)(C)C)cc1 | broth dilution | – | – | 8 µg/mL (≈ 13.7 µM) |
| CCCCCCC#Cc1cncc(-c2nnc(SCc3cc([N+](=O)[O-])cc([N+](=O)[O-])c3)n2C)c1 | – | – | – | ≥ 20 µg/mL |
| COC(=O)c1cc(-c2cccc(NC(=S)Nc3ccccc3)c2)on1 | broth dilution | ATCC27853 | – | > 64 µg/mL |
| Cc1cc(/C=C2\Sc3ccccc3N2CCCN2CCCCC2)c2ccccc2[n+]1C.[I-] | broth dilution | ATCCBAA2108 | drug-resistant strain | 64 µg/mL |
| COC(=O)c1cc(-c2cccc(NC(=O)Nc3ccc(F)cc3F)c2)on1 | broth dilution | ATCC27853 | – | > 64 µg/mL |
| C[n+]1c(/C=C/c2ccc(O)cc2)cc(/C=C2\Sc3ccccc3N2CCCN2CCOCC2)c2ccccc21.[I-] | broth dilution | ATCCBAA2108 | drug-resistant strain | > 64 µg/mL |
| CC1(C)SC2C(NC(=O)C(NC(=O)C3=C(O)CN(c4ccccc4)C3=O)c3ccccc3)C(=O)N2C1C(=O)O (stereo not drawn) | – | – | – | 100 µg/mL (≈ 182 µM) |
| COC(=O)c1cc(-c2cccc(NC(=S)Nc3cc(C(F)(F)F)cc(C(F)(F)F)c3)c2)on1 | broth dilution | ATCC27853 | – | > 64 µg/mL |
